Measurements reported in the EternaBench riboswitch data.

System: MS2 coat protein
Assay: apparent Kd, MS2 coat protein; higher = weaker binding; RNA-MaP array; FMN 200 µM where present
How it was run: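 On Illumina sequencing-chip clusters, designs were transcribed by stalled E. coli RNA polymerase and titrated with SNAP-549-labelled MS2 coat protein (0.7 or 1.5 nM, doubling to 3 µM), without and then with constant ligand, in 100 mM Tris-HCl pH 7.5, 80 mM KCl, 4 mM MgCl2, BSA, DTT, yeast tRNA and Tween-20. Apparent Kd is the median of filtered per-cluster curve fits to green signal normalised to red-channel RNA signal and control-cluster median Fmax.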

[1] = designed as: OFF switch for flavin mononucleotide, no ligand
[2] = ligand present: flavin mononucleotide, designed as: OFF switch for flavin mononucleotide
[3] = designed as: ON switch for flavin mononucleotide, no ligand
[4] = ligand present: flavin mononucleotide, designed as: ON switch for flavin mononucleotide

Sequence	apparent Kd [1] [nM]	apparent Kd [2] [nM]	apparent Kd [3] [nM]	apparent Kd [4] [nM]
GGUGGACAUGAGGAUCACCCAUGUGAGGAUAUCGGCUAUCUACUCGCUGACGGCUGCUCGAGAAGGCACAUUGU	70.7	107		
UAAAAGCUAGGAUAUACAUGAGGAUCACCCAUGUACCGGCUUGGCCCUGGUCCUAAAUGUAGAAGGAGCACGCC	15.2	23.9		
AAAGCACGAGGAUAUACAUGAGGAUCACCCAUGUAUAACCAACAUAGGUGAUCCUCAUGUAGAAGGCGUGCAAA	18.6	18.4		
GGGUACAUCGGAGGAUAUCAUGUAAAUACAUGAGGAUCACCCAUGUCGAUGGAGAAAUCGGAGAUUGAGAAGGCCGAUGUACCG			16.9	7.1
UUUUUACUUGCAGGAUAUGGAGACAUGAGGAUCACCCAUGUAUGAUAAGCUAAAUUAUGCUGUGGCCAGAAGGGUAUUAUUCUU			63.2	57.4
AAAAAGUGAGGAUAUACGGUGUGGAGUAGACACAACCAGACGUAGAAGGCACAUGAGGAUCACCCAUGUCCAAA	24.1	21.4		
AGUCGGAGCAGAGGAUAUACAUGAGGAUCACCCAUGUAAAUGAAAGAUAAGCUGGAAACAGCAAUGUAGAAGGCUGCUCCGACA	19.2	91.6		
AAAAAGUCAGGAUAUGCGAAGGCGUCUGAUAGACGAGGCUAGCAGAAGGGACAUGAGGAUCACCCAUGUAAAGA	27.2	55.1		
CAGUUCUGAGGAUAUCCACCCUCGUACAUGAGGAUCACCCAUGUUUCCCUCUGGGCUUUCGGAGAAGGCAGGUAUC	51.4	50.4		
UAUAUAUAGUAAGGAUAUGUAUUAAUUCUAUAAACAGAAGGUACUGACAUGAGGAUCACCCAUGUUUUAGUGUGGGCAUGUAGA	49.3	56		
UUGGACGUCGUAGGAUAUGUAGGAUACUCCUACAUGAGGAUCACCCAUGUUGACAUGGAAGAAGGACAGAAGGACGAUGUCCAU			753	50.5
GGACGUGACAUUAACAUGAGGAUCACCCAUGUCAAAAGACAUGAGGAUAUGGAUCCGAAAAGGAUCCAGAAGGCAUGCACGUCC			587	37.1
CAUGGACGGUUAGGAUAUGACCUUUAAUGAAAGUCAGAAGGGAUCGCACAUGAGGAUCACCCAUGUCGCAGACUCGGGCGACUU	14.9	21.1		
GCGCACUAAGUGAGGAUAUCGAUUUUUUUUAGGAUCGAGAAGGCACAUGAGGAUCACCCAUGUUUGACGUGCGC	15.5	15.2		
AGAAACUACGAGAAGGACAUGUGGUCCUUCCAAAACAUGAGGAUCACCCAUGUAGGAUAUCGUAGUUUCAGGAUCGUGAGAUCA	11.5	4.61		
GGUACUCAAAGAGUACCAAUAUGAACAUGAGGAUCACCCAUGUAGGAUAUGCUACUCAAAGAGUAGCAGAAGGACAUGUGUCUA	16.7	75.5		
ACCGGCGCUUACAUGAGGAUCACCCAUGUGCGCACUCGGGCACAGGAUAUCCAUGGUAAGUAUCGGGAGAAGGGUGAGAAGAAU			163	309
GUGGAGUACGUAGGAUAUGUAGGAUAUUCCUACAUGAGGAUCACCCAUGUUAGCAUGGAAGAAGGACAGAAGGACGUGCUCCAG			1180	15
UGGUACUAGGGAGGAUAUGGGAAGAUACAUGAGGAUCACCCAUGUUUAAGAAUGCCGAGAGGCUACUAGAAGGCCCUAGUACCU			268	9.69
UUUCCACAUGAGGAUCACCCAUGUGAGGAUAUGGAGCGCGACCGCGCGGUCGCGUACACCAGAAGGCGCAUGAU	31.9	91		
GUCAGCUCGUGAGGAUAUACAUGUGCUGGAAACAGCACUAUUAUGUUCACAUGAGGAUCACCCAUGUAGAAGGCACGAGCUGAU	16.2	24.9		
UGUCGGAGCAGAGGAUAUUACAUGAGGAUCACCCAUGUAUGAACCAAUAGCUGGAAACAGCAAUGUAAGAAGGCUGCUGCGACA	12.8	182		
AAUUUGGAGGGAGGAUAUACAUGAGGAUCACCCAUGUAGCCUAACACGGCUCUCAAUUUCCAAGUGUAGAAGGCCCAACGUGUU	13.6	48.8		
GGAGCCGGCACCGAGGAUAUUCAUAUUAAAACAUGAGGAUCACCCAUGUAGCUCGAAAGAGCUUGGGAGAAGGCGGAUCGGCUCG			840	43.1

Sequence	apparent Kd [1] [nM]	apparent Kd [2] [nM]	apparent Kd [3] [nM]	apparent Kd [4] [nM]
GUCAUCUCAUGAGGAUAUGCUCGGGUUUCCCGAGCAGAAGGCAUGUCAUACAUGAGGAUCACCCAUGUUGACAUUAAGAUUGUA			4.78	5.04
GAAAGGGCAGGAUAUGCAGAGAGAGAGAGAGAGAGAAAAAAACAUGAGGAUCACCCAUGUAGAAGGGCCGAAAG	34.8	39.1		
UUACUAUUGGAGAAGGGUCGAUCAUAUAGAAUGACAGGAUAUCCAACAUGAGGAUCACCCAUGUGUCACCCAUAUGAGGAUCAC	34.3	52.4		
UUAUAAAGUGUGAGGAUAUGCUGGUCGAUAGAUCAGCAGAAGGCACAUGAGGAUCACCCAUGUAAUAUAUUUUU	48	239		
CAGUAGAUCCGAGGAUAUACAAUCCGGAAACGGUACAUGAGGAUCACCCAUGUAGAAGGCGGAUCUACAGGUACUAAAGUACCU	5.56	8.31		
UCGAAAAUGCAAGGAUAUCAAUUAUAGCAAAAUAAGACAUGAGGAUCACCCAUGUAAAUAUGGAGUGAGAAGGUGCAAUAAUUU			413	123
ACGGCUGUCAGAGGAUAUGGUUACAUGAGGAUCACCCAUGUCAAGGGUCUAAUUAAGUAUAACUACUAGAAGGCUGAUGGCCUA	263	144		
GUGGUUGUCGUAGGAUAUGUAGGAUAUUCCUACAUGAGGAUCACCCAUGUUCGCAUGGAAGAAGGACGGAAGGACGAUGACCAC			156	129
GAGUGACAUGAGGAUCACCCAUGUGAGGAUAUCGGACGGACCUUGUUGGCUUCCGCCGCGAGAAGGCACAUCGG	201	45		
UUUUUGAAGCUUCGUUAAUACAGUUAGGAUAUGAGAGACAUGAGGAUCACCCAUGUGCAUGUUGAUUAGAAGGAACAACUAUCU	20.1	17.4		
AAAGAGUCAGGAUAUUCGUAUAGAGUAGCGCGACUCUAUACGAAGAAGGGACAUGAGGAUCACCCAUGUAAAAA	28.1	45.6		
GCCGUCAACGUAGGAUAUCUUCAGCCACAGCACAUUGCUGUACAUGAGGAUCACCCAUGUCCUGGAGAGAAGGACGGACGGCAG			108	19.6
CUGGUUGUCGAGGAUAUGUCCCGGCUCGCUGACGCAGAAGGCGACACAUGAGGAUCACCCAUGUCGGUUCGCGU	20.1	21.8		
UCGUUUUUUGAGGAUAUGCGACGUUUUUUCGUCGUAGAAGGCGAUACAUGAGGAUCACCCAUGUUUAUGGGCAU	190	318		
UUUAUGUCAGGAUAUACAUGAGGAUCACCCAUGUAUAUCUUAAAGUAUACAUGGAAAUGUAGAAGGGACGUCCU	15.1	17.1		
CUCAAACAUGAGGAUCACCCAUGUGUUGUCGUGGGAGGAUAUCCCAGUUCGGUGGCGUCGGGAGAAGGCCUAUGUC			141	64.7
GCUCGAUGCGCUGAGCACAUGAGGAUCACCCAUGUAAAUGGUCAGGAUAUUUACGUGCUUUAUGUAGAGAAGGGACUAUCGAGC			630	59.4
GGUACUCAAAGAGUACCAAGACGAACAUGAGGAUCACCCAUGUAGGAUAUGCUACUCAAAGAGUAGCAGAAGGACAUGUGCCUA	17.1	107		
GUCAGCUCGUGAGGAUAUACAACACUGCUUCGGCAGUGUAUUAAGAACACAUGAGGAUCACCCAUGUAGAAGGCACGAGCUGAU	4.92	6.08		
AAGAGUGCAGGAUAUACUUGGUAGGGCGGGUGGAUGGUUUGACAUGAGGAUCACCCAUGUAGAAGGGCAGAGAG	38.7	27.6		
UUCACGUUAGUAGGAUAUCCGACAUGAGGAUCACCCAUGUCAACAUGGCUCUAGGGAAGUUGUUAGGAGAAGGGCUUUUAAAUA			11.9	10.3
AUUGUAUAGGAAGGAUAUAGAAUAUUAUUUUAACAUGAGGAUCACCCAUGUAACCUUAUGUGUAGCUAGAAGGUCCAUUUAUUA	99.6	150		
UACAUUACUUAGAAGGGAUAUAUAUAAUUUUAGUCAGGAUAUAGAUACAGUACAACAUGAGGACAUGAGGAUCACCCAUGUAUU			29.8	20.8
AACAAACAUGAGGAUCACCCAUGUCAGGAUAUCCGAAAUAAAGAAACAAUAAUAAUAAGGAGAAGGGACUAAAU	53.5	55.5		
